From ChEMBL document CHEMBL3745673, “Synthesis, antimycobacterial screening and ligand-based molecular docking studies on novel pyrrole derivatives bearing pyrazoline, isoxazole and phenyl thiourea moieties” (Eur J Med Chem, 2016)
Values after ≈ are worked out from the molar mass of the structure shown. Active and inactive are the calls of the source. No cut-off for these calls is given here.

Assays:
[1] = system: Staphylococcus aureus; experiment: Antibacterial activity against Staphylococcus aureus after 18 hrs by broth microdilution method; type: functional
How it was run: (§1)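 Broth microdilution; compounds dissolved in DMSO (10 mg in 1 mL), serially diluted in Mueller-Hinton medium to 0.2–100 µg/mL. MIC taken as lowest concentration giving no visible growth. DMSO solvent control at matching dilutions.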

[2] = system: Escherichia coli; experiment: Antibacterial activity against Escherichia coli after 18 hrs by broth microdilution method; type: functional; how it was run: as §1
[3] = system: Mycobacterium tuberculosis; experiment: Inhibition of Mycobacterium tuberculosis His6-tagged InhA expressed in Escherichia coli BL21 using trans-2-dodecenoyl-coA as substrate at 50 uM

Structure (SMILES)	MIC [1]	MIC [2]	inhibition [3]
CC(=O)N1N=C(c2ccc(-n3cccc3)cc2)CC1c1c(Cl)cccc1Cl (configuration not stated)	25 µg/mL (≈ 62.8 µM)	50 µg/mL (≈ 126 µM)	–
O=C(/C=C/c1ccccc1Br)c1ccc(-n2cccc2)cc1	50 µg/mL (≈ 142 µM)	25 µg/mL (≈ 71 µM)	–
COc1ccc(/C=C/C(=O)c2ccc(-n3cccc3)cc2)cc1OC	12.5 µg/mL (≈ 37.5 µM)	12.5 µg/mL (≈ 37.5 µM)	–
c1coc(-c2cc(-c3ccc(-n4cccc4)cc3)on2)c1	50 µg/mL (≈ 181 µM)	25 µg/mL (≈ 90.5 µM)	–
Cc1ccc(C)n1-c1ccccc1NC(=S)Nc1ccc(F)cc1	0.8 µg/mL (≈ 2.36 µM)	0.8 µg/mL (≈ 2.36 µM)	–
Clc1ccccc1-c1cc(-c2ccc(-n3cccc3)cc2)on1	50 µg/mL (≈ 156 µM)	50 µg/mL (≈ 156 µM)	–
COc1ccc(-c2cc(-c3ccc(-n4cccc4)cc3)on2)cc1OC	25 µg/mL (≈ 72.2 µM)	25 µg/mL (≈ 72.2 µM)	–
Cc1ccc(NC(=S)Nc2ccccc2-n2c(C)ccc2C)cc1	0.4 µg/mL (≈ 1.19 µM)	6.25 µg/mL (≈ 18.6 µM)	–
O=C(/C=C/c1cccc(Cl)c1Cl)c1ccc(-n2cccc2)cc1	25 µg/mL (≈ 73.1 µM)	50 µg/mL (≈ 146 µM)	–
O=C(/C=C/c1ccco1)c1ccc(-n2cccc2)cc1	25 µg/mL (≈ 95 µM)	25 µg/mL (≈ 95 µM)	–
CC(=O)N1N=C(c2ccc(-n3cccc3)cc2)CC1c1cccc(Br)c1 (configuration not stated)	50 µg/mL (≈ 122 µM)	25 µg/mL (≈ 61.2 µM)	–
COc1cccc(C2CC(c3ccc(-n4cccc4)cc3)=NN2C(C)=O)c1 (configuration not stated)	25 µg/mL (≈ 69.6 µM)	50 µg/mL (≈ 139 µM)	–
CC(C)c1ccc(/C=C/C(=O)c2ccc(-n3cccc3)cc2)cc1	12.5 µg/mL (≈ 39.6 µM)	12.5 µg/mL (≈ 39.6 µM)	–
O=C(/C=C/c1ccc(Cl)cc1Cl)c1ccc(-n2cccc2)cc1	50 µg/mL (≈ 146 µM)	50 µg/mL (≈ 146 µM)	–
Cc1ccc(C)n1-c1ccccc1NC(=S)Nc1cccc(Cl)c1	0.2 µg/mL (≈ 0.562 µM)	0.4 µg/mL (≈ 1.12 µM)	–
Fc1ccc(-c2cc(-c3ccc(-n4cccc4)cc3)on2)cc1	25 µg/mL (≈ 82.1 µM)	12.5 µg/mL (≈ 41.1 µM)	–
O=C(/C=C/c1ccc(F)cc1)c1ccc(-n2cccc2)cc1	25 µg/mL (≈ 85.8 µM)	12.5 µg/mL (≈ 42.9 µM)	–
O=C(/C=C/c1c(Cl)cccc1Cl)c1ccc(-n2cccc2)cc1	25 µg/mL (≈ 73.1 µM)	50 µg/mL (≈ 146 µM)	–
Cc1ccc(-c2cc(-c3ccc(-n4cccc4)cc3)on2)cc1	25 µg/mL (≈ 83.2 µM)	12.5 µg/mL (≈ 41.6 µM)	–

Structure (SMILES)	MIC [1]	MIC [2]	inhibition [3]
O=C(/C=C/c1ccccc1O)c1ccc(-n2cccc2)cc1	50 µg/mL (≈ 173 µM)	50 µg/mL (≈ 173 µM)	–
O=C(/C=C/c1cccc(Oc2ccccc2)c1)c1ccc(-n2cccc2)cc1	50 µg/mL (≈ 137 µM)	50 µg/mL (≈ 137 µM)	–
COc1cccc(/C=C/C(=O)c2ccc(-n3cccc3)cc2)c1	25 µg/mL (≈ 82.4 µM)	12.5 µg/mL (≈ 41.2 µM)	–
O=C(/C=C/c1ccccc1Cl)c1ccc(-n2cccc2)cc1	25 µg/mL (≈ 81.2 µM)	50 µg/mL (≈ 162 µM)	–
Oc1cc(Cl)ccc1Oc1ccc(Cl)cc1Cl	–	–	> 99%
Cc1ccc(C)n1-c1ccccc1NC(=S)Nc1cccc(Br)c1	0.2 µg/mL (≈ 0.5 µM)	0.2 µg/mL (≈ 0.5 µM)	–
CC(=O)N1N=C(c2ccc(-n3cccc3)cc2)CC1c1ccccc1Br (configuration not stated)	100 µg/mL (≈ 245 µM)	50 µg/mL (≈ 122 µM)	–
O=C(/C=C/c1cccc(Br)c1)c1ccc(-n2cccc2)cc1	50 µg/mL (≈ 142 µM)	25 µg/mL (≈ 71 µM)	–
CC(=O)N1N=C(c2ccc(-n3cccc3)cc2)CC1c1ccc(F)cc1 (configuration not stated)	12.5 µg/mL (≈ 36 µM)	12.5 µg/mL (≈ 36 µM)	–
Cc1ccc(C)n1-c1ccccc1NC(=S)Nc1ccccc1Br	1.6 µg/mL (≈ 4 µM)	0.8 µg/mL (≈ 2 µM)	–
CC(=O)N1N=C(c2ccc(-n3cccc3)cc2)CC1c1ccc(C)cc1 (configuration not stated)	25 µg/mL (≈ 72.8 µM)	12.5 µg/mL (≈ 36.4 µM)	–
O=C(/C=C/c1ccc(Cl)cc1)c1ccc(-n2cccc2)cc1	50 µg/mL (≈ 162 µM)	50 µg/mL (≈ 162 µM)	–
Cc1ccc(C)n1-c1ccccc1NC(=S)Nc1ccc(Cl)c(Cl)c1	0.2 µg/mL (≈ 0.512 µM)	0.2 µg/mL (≈ 0.512 µM)	13%
Brc1cccc(-c2cc(-c3ccc(-n4cccc4)cc3)on2)c1	25 µg/mL (≈ 68.5 µM)	25 µg/mL (≈ 68.5 µM)	–
CC(=O)N1N=C(c2ccc(-n3cccc3)cc2)CC1c1cccc(Oc2ccccc2)c1 (configuration not stated)	100 µg/mL (≈ 237 µM)	50 µg/mL (≈ 119 µM)	–
CCn1cc(C(=O)O)c(=O)c2cc(F)c(N3CCNCC3)cc21 [NORFLOXACIN]	2.02 µg/mL (≈ 6.33 µM)	4 µg/mL (≈ 12.5 µM)	–
c1ccc(Oc2cccc(-c3cc(-c4ccc(-n5cccc5)cc4)on3)c2)cc1	50 µg/mL (≈ 132 µM)	50 µg/mL (≈ 132 µM)	–
Cc1ccc(C)n1-c1ccccc1NC(=S)Nc1ccc([N+](=O)[O-])cc1	0.2 µg/mL (≈ 0.546 µM)	0.4 µg/mL (≈ 1.09 µM)	–
CC(=O)N1N=C(c2ccc(-n3cccc3)cc2)CC1c1ccccc1 (configuration not stated)	50 µg/mL (≈ 152 µM)	50 µg/mL (≈ 152 µM)	–

Structure (SMILES)	MIC [1]	MIC [2]	inhibition [3]
COc1ccc(C2CC(c3ccc(-n4cccc4)cc3)=NN2C(C)=O)c(OC)c1 (configuration not stated)	25 µg/mL (≈ 64.2 µM)	12.5 µg/mL (≈ 32.1 µM)	–
Cc1ccc(C)n1-c1ccccc1NC(=S)Nc1ccccc1	0.8 µg/mL (≈ 2.49 µM)	0.2 µg/mL (≈ 0.622 µM)	–
CC(=O)N1N=C(c2ccc(-n3cccc3)cc2)CC1c1cccc(Cl)c1Cl (configuration not stated)	25 µg/mL (≈ 62.8 µM)	50 µg/mL (≈ 126 µM)	–
c1ccc(-c2cc(-c3ccc(-n4cccc4)cc3)on2)cc1	50 µg/mL (≈ 175 µM)	25 µg/mL (≈ 87.3 µM)	–
COc1ccc(/C=C/C(=O)c2ccc(-n3cccc3)cc2)cc1	25 µg/mL (≈ 82.4 µM)	12.5 µg/mL (≈ 41.2 µM)	–
O=C(/C=C/c1ccccc1)c1ccc(-n2cccc2)cc1	25 µg/mL (≈ 91.5 µM)	25 µg/mL (≈ 91.5 µM)	–
Cc1ccc(C)n1-c1ccccc1NC(=S)Nc1ccc(Cl)cc1	0.2 µg/mL (≈ 0.562 µM)	0.2 µg/mL (≈ 0.562 µM)	inactive
CC(=O)N1N=C(c2ccc(-n3cccc3)cc2)CC1c1ccco1 (configuration not stated)	50 µg/mL (≈ 157 µM)	100 µg/mL (≈ 313 µM)	–
Clc1cccc(Cl)c1-c1cc(-c2ccc(-n3cccc3)cc2)on1	25 µg/mL (≈ 70.4 µM)	50 µg/mL (≈ 141 µM)	–
Clc1ccc(-c2cc(-c3ccc(-n4cccc4)cc3)on2)cc1	25 µg/mL (≈ 77.9 µM)	25 µg/mL (≈ 77.9 µM)	–
COc1ccc(C2CC(c3ccc(-n4cccc4)cc3)=NN2C(C)=O)cc1OC (configuration not stated)	25 µg/mL (≈ 64.2 µM)	12.5 µg/mL (≈ 32.1 µM)	–
Clc1cccc(-c2cc(-c3ccc(-n4cccc4)cc3)on2)c1Cl	50 µg/mL (≈ 141 µM)	25 µg/mL (≈ 70.4 µM)	–
Brc1ccccc1-c1cc(-c2ccc(-n3cccc3)cc2)on1	50 µg/mL (≈ 137 µM)	50 µg/mL (≈ 137 µM)	–
O=C(O)c1cn(C2CC2)c2cc(N3CCNCC3)c(F)cc2c1=O [CIPROFLOXACIN]	0.15 µg/mL (≈ 0.453 µM)	–	–
CC(=O)N1N=C(c2ccc(-n3cccc3)cc2)CC1c1ccccc1Cl (configuration not stated)	50 µg/mL (≈ 137 µM)	25 µg/mL (≈ 68.7 µM)	–
CC(=O)N1N=C(c2ccc(-n3cccc3)cc2)CC1c1ccc(Cl)cc1Cl (configuration not stated)	50 µg/mL (≈ 126 µM)	25 µg/mL (≈ 62.8 µM)	–
CC(=O)N1N=C(c2ccc(-n3cccc3)cc2)CC1c1ccc(Cl)cc1 (configuration not stated)	25 µg/mL (≈ 68.7 µM)	50 µg/mL (≈ 137 µM)	–
Clc1ccc(-c2cc(-c3ccc(-n4cccc4)cc3)on2)c(Cl)c1	25 µg/mL (≈ 70.4 µM)	50 µg/mL (≈ 141 µM)	–
